Source: PubChem BioAssay (several laboratories)
Hck-Nef inh: human Hck-Nef kinase inhibition; P08631; 0.68% of 220,000 active; Recombinant Hck-YEEI plus Nef, Z-Lyte FRET kinase assay; inhibition, % at 20 µM;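 active = Hck-Nef kinase inhibition above about 50%, limit read from the data; inactive = inhibition below that limit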;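 note: 0% = DMSO with Hck plus Nef and 100% = Hck alone without Nef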
p97 ATPase inh: blocks human p97 ATPase activity; P55072; recombinant p97 ATPase, Kinase-Glo ATP luminescence, 3 h; inhibition, % at 8 µM; 0.42% of 220,000 active; in the data active = inhibition above about 15%;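 note: 0% = DMSO vehicle and 100% = wells lacking enzyme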
Runt-SMMHC FRET: inhibitors of human RUNX1 Runt domain binding to CBFb-SMMHC. Q01196+Q13951. Cerulean-Runt/Venus-CBFb-SMMHC FRET ratio 530/480, 1 h. inhibition, % at 20 µM. 0.74% of 220,000 active;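 active = mean inhibition across duplicate retests at 20 µM reaching about 50%, limit read from the data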;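 note: 0% = DMSO wells and 100% = wells with excess untagged CBFb-SMMHC; inhibitors lower the FRET ratio by blocking Runt binding to CBFb-SMMHC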
Target sequence (Q01196 whole entry, looked up, the tested form may be a part): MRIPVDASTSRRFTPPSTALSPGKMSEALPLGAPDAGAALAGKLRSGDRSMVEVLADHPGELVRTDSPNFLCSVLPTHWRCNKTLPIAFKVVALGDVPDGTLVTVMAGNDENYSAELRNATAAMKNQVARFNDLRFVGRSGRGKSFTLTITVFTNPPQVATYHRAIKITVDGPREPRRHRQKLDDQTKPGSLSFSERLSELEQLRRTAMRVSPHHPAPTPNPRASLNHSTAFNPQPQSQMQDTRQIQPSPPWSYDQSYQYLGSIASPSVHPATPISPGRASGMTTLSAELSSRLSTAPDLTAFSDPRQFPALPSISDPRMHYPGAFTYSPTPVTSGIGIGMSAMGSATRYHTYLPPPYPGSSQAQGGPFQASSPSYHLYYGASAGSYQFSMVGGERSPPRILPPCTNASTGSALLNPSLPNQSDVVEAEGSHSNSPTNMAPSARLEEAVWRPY
Target sequence (Q13951 whole entry, looked up, the tested form may be a part): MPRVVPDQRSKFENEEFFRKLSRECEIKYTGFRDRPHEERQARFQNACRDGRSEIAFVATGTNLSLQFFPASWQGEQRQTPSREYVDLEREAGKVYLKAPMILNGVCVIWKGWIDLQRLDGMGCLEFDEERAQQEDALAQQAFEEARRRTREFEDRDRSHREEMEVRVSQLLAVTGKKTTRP
RanGTP-Imp inh: inhibitors of RanGTP-importin-beta interaction, primary screen, biochemical, FRET, CFP-Ran, YFP-importin-beta, homogeneous. 1.1% of 300,000 active. inhibition, % (test concentration not listed). AID 2216. cell-free CFP-Ran/YFP-importin-beta FRET ratio;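 active = more than half of the replicate wells show a fall in the fluorescence ratio signal beyond about 16%, limit read from the data, passing the limit was not always enough; inconclusive = exactly half of the replicate wells pass the set limit; inactive = fewer than half of replicates pass the limit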;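 note: 0% = DMSO wells and 100% = Ran loaded with GDP instead of GTP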
TbHK1 inh: T. brucei hexokinase 1 inhibition. AID 1430. 0.11% of 220,000 active. inhibition, % at 10 µM. recombinant TbHK1, G6PDH-coupled NADH A340;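 active = inhibition of 50% or more in the single-dose primary screen; inactive = inhibition below 50%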
Runt-CBFb FRET: Runt domain-CBFb interaction inhibition; Q01196+Q13951; Cerulean-Runt/Venus-CBFb FRET ratio 530/480, 1 h; inhibition, % at 20 µM; 0.46% of 220,000 active; AID 1496;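 active = inhibition over about 50% at 20 µM in the single-dose screen, limit read from the data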;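 note: 0% = DMSO wells and 100% = excess unlabeled CBFb competitor control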
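Assay system: Cerulean-Runt domain / Medium: Tris 50 mM pH 7.5, KCl, K2SO4, 0.01% BSA / Timing: protein complex preformed 1 h, compound exposure 1 h, room temperature, dark / Measured by: FRET, excitation 422 nm, emission at 530 and 480 nm / Evaluation: loss of energy transfer signal / Control set: 5 µM unlabeled CBFb as full-inhibition high control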
p97 confirm: human p97 ATPase inhibition, confirmation; AID 1517; shares compounds with p97 ATPase inh; inhibition, % at 8 µM; 44% of 760 active; recombinant p97 ATPase, Kinase-Glo ATP luminescence;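 active = percent inhibition of p97 ATPase above a set limit, the primary screen's mean plus 3 SD, cut at about 15% in these data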;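 note: 0% = DMSO wells and 100% = wells lacking p97 protein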
* hit, by the source's call; ? = inconclusive; / = not tested or not shown. Only some compounds are listed: those with a hit (about 2.1% of all), similar ones and a draw of the others.

SMILES	Hck-Nef inh	p97 ATPase inh	Runt-SMMHC FRET	RanGTP-Imp inh	TbHK1 inh	Runt-CBFb FRET	p97 confirm
C/C(N)=C(/C#N)C(=O)CSc1nc2ccccc2c(=O)n1CCCOC(C)C	1	-2	-1	3	34	-4	/
COc1ccc(CC(=O)Nc2nnc(C(C)(C)C)s2)cc1OC	-6	2	-2	1	-1	1	/
Cc1cc(-c2nnc(CCC(=O)N3CCN(Cc4cccnc4)CC3)o2)c(C)o1	8	-1	-1	1	0	-2	/
CSc1ccccc1NC(=O)Nc1ccc(F)c(Cl)c1	1	25*	0	3	4	0	4
C/C(=N\Nc1nc2ccc(Cl)cc2o1)c1ccccc1	8	-1	-1	5	-15	0	/
COc1ccc(/C=C2/SC(=O)N(CCC(=O)Nc3ccc(C)cc3)C2=O)cc1OC	3	7	-3	-4	-9	-3	/
c1ccc(CNc2nc(-c3cccnc3)nc3ccccc23)cc1	/	/	/	-4	/	/	/
COc1ccc2ccccc2c1/C=N/NC(=O)c1sc(N)c(C#N)c1C	12	18*	-10	4	8	-10	39*
CSc1c(CC(=O)NCCO)n(C)c2ccccc12	1	17*	1	-3	0	0	0
O=S(=O)(c1ccc(Cl)cc1)c1snnc1-c1ccccc1	5	16*	13	5	5	3	13
COCCCNC(=O)C1=CCN(S(=O)(=O)c2ccc(OC)cc2)CC1	/	/	/	2	/	/	/
COc1ccc(OCC(=O)Nc2cc(NC(=O)c3ccco3)ccc2OC)cc1	/	/	/	5	/	/	/
COc1cc(NCCCC(C)N)c2ncccc2c1 (configuration not stated)	2	15*	/	-3	-8	/	8
COc1cc2c(c(OC)c1O)C(=O)CO2	0	7	-6	-2	-27	2	/
O=C(Nc1ccccc1OC(F)F)c1ccccc1	3	16*	4	8	0	-1	9
CC(C)N1C(=O)CC(Nc2cccc3cccc(N)c23)C1=O (configuration not stated)	-12	18*	-19	/	-4	-10	3
COc1ccc(S(=O)(=O)Nc2nccs2)cc1OC	14	17*	-2	-2	4	0	7
Oc1ccc(/C=N/Nc2ccnc3cc(Cl)ccc23)cc1O	39	33*	0	-4	-5	0	41*
Cc1nnc(N/N=C\c2ccc(-c3ccccc3[N+](=O)[O-])o2)n1N	10	17*	26	0	12	27	6
Nc1cc(-c2ccncc2)c[nH]c1=O	1	23*	28	6	-14	33	5
COCc1[nH][nH]c(=O)c1C=Nc1ccc(C(F)(F)F)cc1	1	4	0	-2	-5	1	/
O=C(CC1Sc2ncnn2C1=O)Nc1ccccc1 (configuration not stated)	1	16*	3	3	-2	8	7
CCCC(=O)NCCc1cc(OC)c(OC)cc1Br	2	-2	0	-1	-4	-3	/
COc1cccc(C(=O)Nc2cc(C(=O)NCCc3ccccc3)ccc2Cl)c1	3	2	7	6	4	3	/
COc1ccc(NC(=O)Cc2nnc(SCC(=O)Nc3nccs3)n2C)cc1	/	/	/	0	/	/	/
SMILES	Hck-Nef inh	p97 ATPase inh	Runt-SMMHC FRET	RanGTP-Imp inh	TbHK1 inh	Runt-CBFb FRET	p97 confirm
CC1CC1C(=O)N(CCC1=CCCCC1)c1c(N)n(Cc2ccccc2)c(=O)[nH]c1=O (configuration not stated)	/	/	/	4	/	/	/
CCOc1ccc(-c2cc(N3C(=O)Nc4ccccc4N3O)n[nH]2)cc1	19	17*	2	2	3	1	8
Clc1ccccc1C1CC(c2ccccc2)=Nc2ccccc2N1 (configuration not stated)	7	15*	-4	-1	1	0	6
COc1ccc(OC)c(NC(=O)CSc2nnc(CNC(=O)c3cccs3)o2)c1	/	/	/	-1	/	/	/
O=[N+]([O-])c1cc([N+](=O)[O-])c(Oc2cccnc2Br)cc1NN1CCCCC1	/	/	/	0	/	/	/
CCn1c2ccccc2c2cc(NC(=O)CSc3nnc(-c4ccccc4)o3)ccc21	9	7	2	0	-20	1	/
Cc1ccc(-c2nnc(NCc3nc4ccccc4[nH]3)c3ccccc23)cc1S(=O)(=O)N1CCOCC1	22	15*	-2	0	-12	-4	12
Cc1sc2ncn(CC(=O)NCCCC(=O)N3CCC(C)CC3)c(=O)c2c1C	/	/	/	1	/	/	/
O=C(c1cc2cc(Cl)ccc2[nH]1)N1CCN(c2ccccn2)CC1	/	/	/	7	/	/	/
COc1ccc(C2NC(c3ccc(OC)cc3)C(c3ccccc3)C(=O)C2c2ccccc2)cc1 (configuration not stated)	0	2	-6	3	25	0	/
Cc1cccc(C)c1NC(=O)COC(=O)c1cccnc1	14	17*	-4	0	6	-1	6
O=C(O)c1ccc(Cl)c(S(=O)(=O)Nc2ccc(OCc3ccccc3)cc2)c1	/	/	/	-2	/	/	/
CCOC(=O)c1[nH]c2c(c1-c1ccccc1)C(=O)CC(c1ccc(OCC)cc1)C2 (configuration not stated)	-1	-4	2	-2	-1	0	/
Nc1cccc2c1C(=O)N(C(=O)/C=C/c1cccc(Br)c1)C2=O	-60	17*	84*	34*	-11	-49	19*
CCOc1ccc(CNC(=O)CCC(=O)n2ncc3ccc(Cl)cc32)cc1	/	/	/	7	/	/	/
CCCC1C2CN(C(C)=O)CC=C2C(C#N)=C(N)C1(C#N)C#N (configuration not stated)	0	2	10	9	-12	4	/
O=C1CCN2C=Nc3cccc4ccc1c2c34	-6	26*	79	69*	35	-66	9
COc1ccc(C(C)=O)cc1COC(=O)c1ccc(N)c([N+](=O)[O-])c1	22	18*	-10	-2	-2	-2	22*
COCCCN(C(=O)Cc1coc2cc(C)c(C)cc12)c1c(N)n(Cc2ccccc2)c(=O)[nH]c1=O	/	/	/	1	/	/	/
CC(C)(C)Nc1nc(NC(C)(C)C)nc(-n2ccnc2)n1	10	15*	0	/	2	-1	10
COc1ccc([N+](=O)[O-])c(S(=O)(=O)c2ccccc2)n1	17	15*	18	6	-13	27	17*
C/C(=N\NC(=O)c1cccc(F)c1)c1ccc(Br)s1	0	19*	-4	-2	1	-1	2
CCn1c(=O)n(CC)c2cc(N3CCCC3)c(NC(=O)c3ccccc3F)cc21	/	/	/	1	/	/	/
